Source: paper PMC10125284 (ACS Bio & Med Chem Au, 2022)
Entries after “also recorded” stand apart in the source; their conditions may differ. Like-named read-outs stand apart in the source and are kept apart here.

How the values were obtained:
[1] = molecular target: T1, Tsr (Escherichia coli, UniProt P02942); assay: Microfluidic chemotaxis assay, UU1250 expressing Tsr as sole receptor; format: cell-based; settings: UU1250 expressing wild-type Tsr as sole receptor and GFP
[2] = molecular target: T2, Tar (Escherichia coli, UniProt P07017); assay: Microfluidic chemotaxis assay, UU1250 expressing Tar as sole receptor; format: cell-based; settings: cells expressing Tar as sole receptor
[3] = molecular target: T3, Tsar (Escherichia coli, UniProt P02942+P07017); assay: Microfluidic chemotaxis assay, UU1250 expressing hybrid Tsar as sole receptor; format: cell-based; settings: cells expressing hybrid Tsar as sole receptor
[4] = molecular target: T4, Tasr (Escherichia coli, UniProt P02942+P07017); assay: Microfluidic chemotaxis assay, UU1250 expressing hybrid Tasr as sole receptor; format: cell-based; settings: cells expressing hybrid Tasr as sole receptor
[5] = tested on: wild-type E. coli strain RP437; assay: Microfluidic chemotaxis assay, wild-type strain RP437; format: cell-based, Escherichia coli; settings: wild-type E. coli RP437, all five chemoreceptors
[6] = molecular target: Tsr^R64A (Escherichia coli, UniProt P02942, R64A); assay: Microfluidic chemotaxis assay, cells expressing Tsr^R64A as sole receptor; format: cell-based
[7] = molecular target: T5, Tsr^N68A (Escherichia coli, UniProt P02942, N68A); assay: Microfluidic chemotaxis assay, cells expressing Tsr^N68A as sole receptor; format: cell-based
[8] = molecular target: Tsr^R64AN68A (Escherichia coli, UniProt P02942, N68A/R64A); assay: Microfluidic chemotaxis assay, cells expressing Tsr^R64AN68A as sole receptor; format: cell-based
[9] = molecular target: T1, Tsr; assay: FRET; format: cell-based; settings: for effect of adaptation to L-serine on FRET response to ligand: Tsr adapted to 200 μM L-serine; for FRET response (kinase activity): Tsr as sole receptor, buffer-adapted
[10] = molecular target: T2, Tar; assay: FRET assay, cells expressing Tar as sole receptor; format: cell-based
[11] = molecular target: T3, Tsar; assay: FRET assay, cells expressing Tsar as sole receptor; format: cell-based
[12] = molecular target: T4, Tasr; assay: FRET assay, cells expressing Tasr as sole receptor; format: cell-based
[13] = tested on: wild-type RP437; assay: FRET assay, wild-type RP437; format: cell-based, Escherichia coli
[14] = molecular target: T6, Tsr-LBD (Escherichia coli, UniProt P02942); assay: Microscale thermophoresis; format: binding; settings: for binding to Tsr-LBD in competition (MST): pocket saturated with high concentration of L-serine (25 mM)
T6 sequence (P02942 30-190): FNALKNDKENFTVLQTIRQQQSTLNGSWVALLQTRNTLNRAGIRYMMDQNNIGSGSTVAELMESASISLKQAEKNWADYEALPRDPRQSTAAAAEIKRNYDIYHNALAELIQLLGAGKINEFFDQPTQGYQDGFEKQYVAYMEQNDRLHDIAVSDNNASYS
Outline: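 Tsr residues 30-190 carrying an N-terminal 6×His tag were expressed in E. coli after 1 mM IPTG induction for 6 h at 28 °C. The protein was purified by Ni affinity and gel filtration (50 mM Tris-HCl pH 8.0, 200 mM NaCl) and labelled with a RED-tris-NTA His-tag dye. Compound serial dilutions in HEPES buffer were mixed 1:1 with protein and read in capillaries at 60% excitation and 20% MST power. Kd came from dose-response fits of normalised traces, temperature-jump/thermophoresis mode.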

[15] = molecular target: T5, Tsr^N68A; assay: FRET assay, cells expressing Tsr^N68A as sole receptor; format: cell-based
[16] = molecular target: T6, Tsr-LBD; settings: read-out: Kd, previously reported; cited from earlier work

T3 sequence (P02942 1-201): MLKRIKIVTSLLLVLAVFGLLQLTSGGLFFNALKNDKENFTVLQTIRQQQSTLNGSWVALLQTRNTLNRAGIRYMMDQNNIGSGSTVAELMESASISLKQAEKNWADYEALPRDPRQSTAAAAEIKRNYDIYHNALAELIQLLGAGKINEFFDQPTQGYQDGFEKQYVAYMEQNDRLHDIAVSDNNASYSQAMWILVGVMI
T3 sequence (P07017 200-553): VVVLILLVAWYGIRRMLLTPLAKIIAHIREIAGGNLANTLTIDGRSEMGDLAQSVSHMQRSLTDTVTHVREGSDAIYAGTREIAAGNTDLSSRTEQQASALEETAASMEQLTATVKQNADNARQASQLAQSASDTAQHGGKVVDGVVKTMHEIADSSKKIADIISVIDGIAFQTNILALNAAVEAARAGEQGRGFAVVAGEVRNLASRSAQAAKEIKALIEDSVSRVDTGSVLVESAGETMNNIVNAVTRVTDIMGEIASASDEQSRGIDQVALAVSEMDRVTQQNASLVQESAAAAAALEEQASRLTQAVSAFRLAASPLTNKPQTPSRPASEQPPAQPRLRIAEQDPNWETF
T4 sequence (P07017 1-199): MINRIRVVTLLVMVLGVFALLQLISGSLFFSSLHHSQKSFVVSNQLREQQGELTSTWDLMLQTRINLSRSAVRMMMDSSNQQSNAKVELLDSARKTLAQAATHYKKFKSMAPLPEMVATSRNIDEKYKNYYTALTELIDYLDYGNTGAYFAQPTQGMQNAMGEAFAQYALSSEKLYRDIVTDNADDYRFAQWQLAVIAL
T4 sequence (P02942 202-551): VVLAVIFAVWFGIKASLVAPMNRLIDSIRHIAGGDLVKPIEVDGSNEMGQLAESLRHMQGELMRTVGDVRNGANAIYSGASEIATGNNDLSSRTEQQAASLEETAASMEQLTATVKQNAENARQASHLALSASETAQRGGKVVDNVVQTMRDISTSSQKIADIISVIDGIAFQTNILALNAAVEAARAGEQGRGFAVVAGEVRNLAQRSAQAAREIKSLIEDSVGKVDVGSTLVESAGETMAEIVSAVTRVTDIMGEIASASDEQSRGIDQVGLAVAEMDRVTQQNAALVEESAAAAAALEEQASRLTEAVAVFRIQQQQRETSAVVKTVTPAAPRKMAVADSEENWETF
T5 sequence (P02942 whole entry N68A): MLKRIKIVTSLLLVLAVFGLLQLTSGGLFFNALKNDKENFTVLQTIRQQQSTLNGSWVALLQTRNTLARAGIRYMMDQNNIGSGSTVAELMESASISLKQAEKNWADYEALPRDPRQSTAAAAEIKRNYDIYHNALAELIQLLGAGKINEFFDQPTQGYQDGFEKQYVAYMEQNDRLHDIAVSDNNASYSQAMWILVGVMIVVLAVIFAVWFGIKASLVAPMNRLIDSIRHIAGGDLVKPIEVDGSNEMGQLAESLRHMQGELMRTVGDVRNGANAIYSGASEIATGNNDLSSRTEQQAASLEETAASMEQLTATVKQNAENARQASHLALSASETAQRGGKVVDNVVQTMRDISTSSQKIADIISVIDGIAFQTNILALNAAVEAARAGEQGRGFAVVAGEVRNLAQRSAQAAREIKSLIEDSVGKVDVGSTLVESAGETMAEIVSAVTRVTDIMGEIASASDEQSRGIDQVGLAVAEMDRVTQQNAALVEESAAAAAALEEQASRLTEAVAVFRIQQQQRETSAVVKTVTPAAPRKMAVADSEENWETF
T1 sequence (P02942 whole entry): as the sequence (P02942 whole entry N68A) above, with A68N counted along it
Sequence of Tsr^R64AN68A (P02942 whole entry R64A/N68A): as the sequence (P02942 whole entry N68A) above, with R64A counted along it
Sequence of Tsr^R64A (P02942 whole entry R64A): as the sequence (P02942 whole entry N68A) above, with R64A, A68N counted along it
T2 sequence (P07017 whole entry): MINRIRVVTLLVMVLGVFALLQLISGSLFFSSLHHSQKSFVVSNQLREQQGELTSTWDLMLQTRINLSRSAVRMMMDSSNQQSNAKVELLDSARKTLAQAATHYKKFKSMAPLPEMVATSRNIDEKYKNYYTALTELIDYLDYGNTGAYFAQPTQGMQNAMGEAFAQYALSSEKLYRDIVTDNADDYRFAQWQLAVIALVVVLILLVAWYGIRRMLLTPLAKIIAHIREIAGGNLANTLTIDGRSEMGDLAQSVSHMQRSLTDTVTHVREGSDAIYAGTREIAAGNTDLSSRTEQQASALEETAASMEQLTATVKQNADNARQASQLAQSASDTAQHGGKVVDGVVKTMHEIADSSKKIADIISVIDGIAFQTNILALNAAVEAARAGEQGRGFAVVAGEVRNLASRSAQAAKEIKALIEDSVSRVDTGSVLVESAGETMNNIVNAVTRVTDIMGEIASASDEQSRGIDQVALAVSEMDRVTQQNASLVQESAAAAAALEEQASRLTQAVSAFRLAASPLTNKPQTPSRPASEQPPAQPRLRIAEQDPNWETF

Compound | chemotactic response (microfluidic) [1] | chemotactic response (microfluidic) [2] | chemotactic response (microfluidic) [3] | chemotactic response (microfluidic) [4] | chemotactic response (microfluidic) [5] | chemotactic response (microfluidic), compared with wild-type Tsr [6] | chemotactic response (microfluidic), compared with wild-type Tsr [7] | chemotactic response (microfluidic), compared with wild-type Tsr [8] | effect of adaptation to L-serine on FRET response to ligand [9] | FRET response (kinase activity) [9] | FRET response [10] | FRET response [11] | FRET response [12] | FRET response [13] | Kd [14] | binding to Tsr-LBD in competition (MST) [14] | FRET response [15] | Kd [16]
NC1(C(=O)O)CCCCC1 [ACHC, 1-aminocyclohexanecarboxylic acid] | robust repellent response | did not show obvious responses | robust repellent responses | did not show obvious responses | robust repellent responses | weaker repellent responses | weaker repellent responses; also recorded: weak repellent response | weaker repellent responses | significantly inhibited | repellent response | no or only a weak response | repellent response | no or only a weak response | repellent response | 10.6 ± 2.4 mM | could not bind |  | 
CC(C)C[C@H](N)C(=O)O [L-leucine] | repellent response | no response | repellent responses | no response | repellent responses | no response or much weaker responses | attractant response | no response or much weaker responses | significantly inhibited | repellent response |  |  |  |  | 23.6 ± 6.8 mM | could not bind | strong attractant response | 
N[C@@H](CO)C(=O)O [L-serine] | drifted up the L-serine gradient |  |  |  |  | weaker attractant responses | weaker attractant responses | weaker attractant responses |  | attractant response |  |  |  |  | 0.207 mM |  |  | 0.0356 mM
